22 molecules from ChEMBL document CHEMBL1817574, “Development of novel conformation-constrained cytotoxic derivatives of cheliensisin A by embedment of small heterocycles” (Eur J Med Chem, 2011) can be followed below.

The term IC50 denotes the concentration that gives 50% inhibition. A higher IC50 goes with lower potency.

For one data set, the system named is PANC-1. The experiment in a line: Cytotoxicity against human PANC1 cells after 48 hrs by MTT assay. The settings on record: PANC-1, 48 h. Format: functional, cell-based.
The next data set has as its system A549. Briefly: Cytotoxicity against human A549 cells after 48 hrs by MTT assay. Format: functional, cell-based. The note with it: A549, 48 h. Background: Tetrazolium assays rely on reduction of a dye to a coloured formazan, in cell work by metabolically active cells.
In the next data set the test system is SK-BR-3. The experiment in a line: Cytotoxicity against human SKBR3 cells after 48 hrs by MTT assay. The settings on record: SK-BR-3, 48 h. Format: functional, cell-based.
The next data set relates to SMMC-7721. Briefly: Cytotoxicity against human SMMC7721 cells after 48 hrs by MTT assay. Format: functional, cell-based. The settings on record: SMMC-7721, 48 h.
The subject of data set [1] is HL-60. The experiment in a line: Cytotoxicity against human HL60 cells after 48 hrs by MTT assay. Format: functional, cell-based. The note with it: HL-60, 48 h. The method, boiled down:
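Log-phase HL-60 cells were seeded at 1.25 × 10⁵ cells/mL and treated in four replicates across various concentrations for 48 h. MTT (5 mg/mL solution) was then added and incubated a further 4 h. The wells were then solubilised with 10% SDS–5% isobutanol–0.012 mol/L HCl before the colorimetric read-out.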

A short description of data set [2]: Chemical stability of the compound in 0.1 M phosphate buffer at pH 7.0 at 0.1 mg/mL after 12 hrs by HPLC analysis. The settings on record: pH 7, 12 h. Format: physicochemical.
Data set [3] concerns HL-60. The experiment in a line: Ratio IC50 for cheliensisin A to compound for human HL60 cells after 48 hrs by MTT assay. Format: functional.

For the molecule `CC(=O)O[C@H]1C=CC(=O)O[C@@H]1[C@H]1N=C(c2ccccc2)O[C@@H]1c1ccccc1`, the IC50 with PANC-1, in the data set on A549, in the data set on SK-BR-3, in the data set with SMMC-7721 and in the data set with HL-60 [1] was above 40 µM in each case.

Regarding `CC(=O)O[C@H]1C=CC(=O)O[C@@H]1[C@@H]1N=C(c2ccccc2)O[C@@H]1c1ccccc1`, the IC50 in the data set with PANC-1 was 12.8 µM; with A549, 18.3 µM; with SK-BR-3 it was 3.65 µM; in the data set with SMMC-7721, 17.7 µM; in the data set on HL-60 [1], 4.3 µM.

`CC(=O)O[C@H]1C=CC(=O)O[C@@H]1[C@H]1N=C(Cc2ccccc2)O[C@@H]1c1ccccc1`: the concentration for half-maximal inhibition (IC50) with PANC-1 was above 40 µM; in the data set with A549 it was above 40 µM; with SK-BR-3 it was 35.2 µM; in the data set with SMMC-7721 it was above 40 µM; in the data set with HL-60 [1], 17.8 µM.

With `C/C=C/C1=N[C@@H]([C@H]2OC(=O)C=C[C@@H]2OC(C)=O)[C@@H](c2ccccc2)O1`, the IC50 turned out to be 3.87 µM in the data set with PANC-1; 30.7 µM with A549; 2.22 µM in the data set on SK-BR-3; 14.5 µM in the data set with SMMC-7721; 1.26 µM in the data set with HL-60 [1].

With `C/C=C\C1=N[C@H]([C@H]2OC(=O)C=C[C@@H]2OC(C)=O)[C@@H](c2ccccc2)O1`, the half-inhibitory concentration (IC50) in the data set on PANC-1 is 23 µM; with A549 it was above 40 µM; with SK-BR-3, above 40 µM; in the data set with SMMC-7721 it was 27 µM; in the data set with HL-60 [1] it was 4.59 µM.

With `C/C=C/C1=N[C@H]([C@H]2OC(=O)C=C[C@@H]2OC(C)=O)[C@@H](c2ccccc2)O1`, the IC50 was 24.4 µM with PANC-1; above 40 µM in the data set on A549; 18 µM with SK-BR-3; above 40 µM with SMMC-7721; 6.93 µM in the data set with HL-60 [1].

In the case of `CC(=O)O[C@H]1C=CC(=O)O[C@@H]1[C@@H]1N=C(/C=C/c2ccccc2)O[C@@H]1c1ccccc1`, the half-maximal inhibitory concentration (IC50) in the data set on PANC-1 is 4.1 µM; in the data set with A549, 18.9 µM; with SK-BR-3, 4.03 µM; in the data set on SMMC-7721 it was 21 µM; in the data set on HL-60 [1], 0.48 µM. The Stability result in data set [2] was “Stable”. Also, the “Ratio IC50” value in the data set on HL-60 [3] is reported as 4.

For the molecule `CC(=O)O[C@H]1C=CC(=O)O[C@@H]1[C@H]1N=C(/C=C/c2ccccc2)O[C@@H]1c1ccccc1`, the IC50 with PANC-1 is 21.1 µM; in the data set on A549, 21.9 µM; in the data set with SK-BR-3 it was 23.1 µM; in the data set with SMMC-7721, 24 µM; in the data set on HL-60 [1], 4.05 µM.

With `CC(=O)O[C@H]1C=CC(=O)O[C@@H]1[C@H]1N=C(C)O[C@@H]1c1ccccc1`, the IC50 with PANC-1 is 16.6 µM; in the data set with A549, above 40 µM; in the data set on SK-BR-3 it was 7.26 µM; in the data set with SMMC-7721, 16.3 µM; in the data set with HL-60 [1] it was 2.52 µM.

Consider `CC(=O)O[C@H]1C=CC(=O)O[C@@H]1[C@H]1N=C(C(=O)c2ccccc2)O[C@@H]1c1ccccc1`, for which the IC50 in the data set with PANC-1, with A549, in the data set with SK-BR-3, with SMMC-7721 and in the data set with HL-60 [1] was above 40 µM each time.

As to `CC(=O)O[C@H]1C=CC(=O)O[C@@H]1c1nc(/C=C/c2ccccc2)oc1-c1ccccc1`, the IC50 turned out to be 7.22 µM in the data set with PANC-1; 24.8 µM in the data set on A549; 7.36 µM in the data set with SK-BR-3; 24.6 µM with SMMC-7721; 5.89 µM in the data set with HL-60 [1]. In addition, the Stability entry in data set [2] is on record as “Stable”.

With `C/C=C\c1nc([C@H]2OC(=O)C=C[C@@H]2OC(C)=O)c(-c2ccccc2)o1`, the IC50 in the data set on PANC-1, with A549, in the data set on SK-BR-3, in the data set on SMMC-7721 and with HL-60 [1] was above 40 µM throughout.

On to `CC(=O)O[C@H]1C=CC(=O)O[C@@H]1c1nc(-c2ccccc2)oc1-c1ccccc1`, for which the IC50 in the data set on PANC-1 was found to be 13.9 µM; in the data set on A549, 14.7 µM; in the data set with SK-BR-3 it was 12 µM; in the data set with SMMC-7721, 15.7 µM; with HL-60 [1], 2.59 µM.

In the case of `CC(=O)O[C@H]1C=CC(=O)O[C@@H]1[C@H](NC(=O)c1ccccc1)[C@H](O)c1ccccc1`, the IC50 in the data set with PANC-1, with A549, in the data set with SK-BR-3, in the data set with SMMC-7721 and with HL-60 [1] was above 40 µM each time.

Take `CC(=O)O[C@H]1C=CC(=O)O[C@@H]1[C@@H](NC(=O)Cc1ccccc1)[C@H](O)c1ccccc1`: the IC50 with PANC-1 was above 40 µM; with A549, above 40 µM; in the data set on SK-BR-3 it was 38.8 µM; in the data set on SMMC-7721 it was above 40 µM; with HL-60 [1], 5.19 µM.

On to `CC(=O)O[C@H]1C=CC(=O)O[C@@H]1[C@@H](NC(=O)/C=C/c1ccccc1)[C@H](O)c1ccccc1`, for which the half-maximal inhibitory concentration (IC50) with PANC-1, with A549, with SK-BR-3, in the data set on SMMC-7721 and in the data set on HL-60 [1] was above 40 µM in each case.

Regarding `CC(=O)O[C@H]1C=CC(=O)O[C@@H]1/C=C/c1ccccc1`, the concentration for half-maximal inhibition (IC50) was determined as 7.95 µM in the data set on PANC-1; 38.8 µM in the data set with A549; 4.63 µM in the data set with SK-BR-3; 29 µM in the data set with SMMC-7721; 2.68 µM in the data set with HL-60 [1]. Further, the Stability entry in data set [2] is “Stable”.

As for `CC(=O)O[C@H]1C=CC(=O)O[C@@H]1[C@@H](O)[C@@H](Nc1ccccc1)c1ccccc1`, the IC50 in the data set on PANC-1, with A549, in the data set on SK-BR-3, with SMMC-7721 and in the data set on HL-60 [1] was above 40 µM in each case.

As to `CC(=O)O[C@H]1C=CC(=O)O[C@@H]1[C@@H](O)[C@H](O)c1ccccc1`, the IC50 in the data set with PANC-1, with A549, in the data set on SK-BR-3, with SMMC-7721 and in the data set with HL-60 [1] was above 40 µM each time.

Turning to `CC(=O)O[C@H]1C=CC(=O)O[C@H]1[C@H]1OC(C)(C)O[C@@H]1c1ccccc1`, the IC50 with PANC-1, in the data set with A549, with SK-BR-3, in the data set with SMMC-7721 and in the data set with HL-60 [1] was above 40 µM each time.

On to `CC(=O)O[C@H]1C=CC(=O)O[C@H]1[C@H]1OC(=O)O[C@@H]1c1ccccc1`, for which the half-inhibitory concentration (IC50) with PANC-1, in the data set on A549, in the data set on SK-BR-3, with SMMC-7721 and with HL-60 [1] was above 40 µM each time.

On to `CC(=O)O[C@H]1C=CC(=O)O[C@H]1[C@H]1O[C@@H]1c1ccccc1` [CHELIENSISIN A], for which the half-maximal inhibitory concentration (IC50) was 25.7 µM in the data set on PANC-1; 5.99 µM in the data set with A549; 20.3 µM with SK-BR-3; 4.7 µM in the data set with SMMC-7721; 1.97 µM with HL-60 [1]. In data set [2], the Stability result is reported as “Stable”.
